Assay results published in article PMC3799977 (Toxicology and applied pharmacology, 2012).
pKi: −log10 of the molar value.

Legend:
[1] = biological target: T1, mouse RORα (Mus musculus, UniProt P51448); assay: CHO-K1 cell-based RORα reporter gene assay; conditions: for ROR activity (RORα): data not shown; for RORα inverse agonistic activity (in words): Fig. 2A; for RIC20 (20% relative inhibitory concentration), RORα assay: inverse agonistic activity, CHO-K1 cells, 24 hr
T1 sequence (P51448 1-467 isoform P51448-2): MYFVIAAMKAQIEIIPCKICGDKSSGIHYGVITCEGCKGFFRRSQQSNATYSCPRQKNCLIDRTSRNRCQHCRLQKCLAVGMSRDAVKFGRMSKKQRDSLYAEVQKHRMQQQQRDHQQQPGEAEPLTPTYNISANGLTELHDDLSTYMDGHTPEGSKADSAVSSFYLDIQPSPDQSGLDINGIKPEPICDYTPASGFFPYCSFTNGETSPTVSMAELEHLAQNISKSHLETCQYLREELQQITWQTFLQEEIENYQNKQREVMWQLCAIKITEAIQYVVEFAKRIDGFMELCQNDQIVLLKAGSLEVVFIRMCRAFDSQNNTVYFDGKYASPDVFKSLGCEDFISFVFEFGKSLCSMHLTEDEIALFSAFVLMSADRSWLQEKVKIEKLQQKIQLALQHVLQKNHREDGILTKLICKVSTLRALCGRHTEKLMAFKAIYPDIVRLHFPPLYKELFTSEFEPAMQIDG

[2] = biological target: T2, mouse RORγ (Mus musculus, UniProt P51450); assay: CHO-K1 cell-based RORγ reporter gene assay; conditions: for ROR activity (RORγ): data not shown; for RIC20 (20% relative inhibitory concentration), RORγ assay: inverse agonistic activity, CHO-K1 cells, 24 hr
T2 sequence (P51450 1-516): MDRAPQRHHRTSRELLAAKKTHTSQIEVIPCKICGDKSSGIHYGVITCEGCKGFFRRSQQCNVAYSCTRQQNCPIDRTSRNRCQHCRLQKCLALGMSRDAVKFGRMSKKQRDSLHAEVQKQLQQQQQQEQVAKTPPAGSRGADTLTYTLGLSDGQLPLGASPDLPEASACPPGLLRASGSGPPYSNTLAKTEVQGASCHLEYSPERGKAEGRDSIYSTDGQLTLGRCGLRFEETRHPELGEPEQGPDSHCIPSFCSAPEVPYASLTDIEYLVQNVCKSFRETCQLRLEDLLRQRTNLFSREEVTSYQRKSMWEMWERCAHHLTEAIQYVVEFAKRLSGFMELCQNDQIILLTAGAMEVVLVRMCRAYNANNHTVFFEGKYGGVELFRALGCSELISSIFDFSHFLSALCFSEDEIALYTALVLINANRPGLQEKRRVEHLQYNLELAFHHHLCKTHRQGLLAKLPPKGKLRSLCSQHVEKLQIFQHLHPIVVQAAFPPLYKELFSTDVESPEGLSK

[3] = test system: IL-17A mRNA expression in EL4/shRorac cells; assay: IL-17A mRNA expression in RORα/γ-knockdown EL4/shRorac cells; assay type: cell-based, mouse; conditions: 10 μM, PMA/ionomycin, RORα/γ double knockdown
Outline: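 EL4/shRorac, a stable RORα/RORγ double-knockdown clone, was made by electroporating a GFP/Neo U6 vector carrying Rora and Rorc shRNAs, then selecting in G418. EL4/shNC (nonsilencing shRNA) served as control. Cells received 10 μM test compound with or without PMA/ionomycin. IL-17 mRNA was measured by real-time RT-PCR, normalized to β-actin, and expressed relative to stimulated vehicle-treated EL4/shNC (=1). Mean ± SD, three experiments.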

[4] = test system: CHO-K1 cells; assay: Cytotoxicity check by β-galactosidase activity in the reporter gene assays; assay type: cell-based, Chinese hamster; conditions: highest dose (30 μM)
[5] = test system: IL-17A mRNA expression in EL4/shNC cells; assay: IL-17A mRNA expression in control shRNA EL4/shNC cells; assay type: cell-based, mouse; conditions: 10 μM, PMA/ionomycin
[6] = test system: IL-17A mRNA expression in mouse T lymphoma EL4 cells; assay: IL-17A mRNA expression in EL4 cells; assay type: cell-based; conditions: 6 h; for IL-17 gene expression, dose dependence: PMA/ionomycin-stimulated EL4 cells, 1, 3, 10 or 30 μM; for IL-17 mRNA expression, real-time PCR: highest dose 30 μM
Outline: (§1)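 EL4 cells were plated at 2 × 10^6 cells/ml in RPMI-1640 with 10% FBS. Next day they were stimulated with PMA (5 ng/ml) plus ionomycin (1 μM) and given vehicle or 1, 3, 10 or 30 μM test compound at 37°C for 6 h. TRIzol RNA was reverse-transcribed and TaqMan real-time PCR run, normalized to β-actin. Results were expressed relative to stimulated vehicle (=1), mean ± SD, three experiments.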

[7] = test system: RORγ mRNA expression in EL4 cells; assay: RORγ mRNA expression in PMA/ionomycin-stimulated EL4 cells; assay type: cell-based, mouse; conditions: 6 h
[8] = test system: RORα mRNA expression in EL4 cells; assay: RORα mRNA expression in PMA/ionomycin-stimulated EL4 cells; assay type: cell-based, mouse; conditions: 6 h
Outline: as §1

[9] = biological target: RORα; conditions: read-out: Ki, binding to RORα; ref Kumar et al. (2010); cited from earlier work
[10] = PMA/ionomycin-stimulated EL4 cells, 10 μM
[11] = PMA/ionomycin-stimulated EL4 cells

Compound	ROR activity (RORα) [1]	ROR activity (RORγ) [2]	RORα inverse agonistic activity (in words) [1]	RIC20 (20% relative inhibitory concentration), RORα assay [1] [µM]	RIC20 (20% relative inhibitory concentration), RORγ assay [2] [µM]	IL-17A mRNA expression, real-time PCR [6, 10]	IL-17 gene expression, dose dependence [6]	further results
CCCC1COC(Cn2cncn2)(c2ccc(Cl)cc2Cl)O1 (stereo not drawn) [propiconazole]	inactive	inactive						
Clc1ccc(CSC(Cn2cncn2)=Nc2ccc(Cl)cc2Cl)cc1 [Imibenconazole]			weak RORα inverse agonists	10	3.3	strongly suppressed IL-17A mRNA expression	inhibit IL-17 gene expression in a dose-dependent manner	IL-17 mRNA expression in EL4/shRorac cells [3]: also suppressed IL-17 mRNA expression; cytotoxic effects based on β-galactosidase activity [4]: except for the highest dose (30 μM); IL-17A mRNA expression in EL4/shNC cells [5]: showed inhibitory effects on IL-17A mRNA expression
CCCOC/C(=N\c1ccc(Cl)cc1C(F)(F)F)n1ccnc1 [Triflumizole]			weak RORα inverse agonists			significantly inhibited	inhibit IL-17 gene expression in a dose-dependent manner	
CCCCC(O)(Cn1cncn1)c1ccc(Cl)cc1Cl (stereo not drawn) [Hexaconazole]			weak RORα inverse agonists	21	3.2	significantly inhibited	inhibit IL-17 gene expression in a dose-dependent manner	
O=S(=O)(c1ccccc1)N(CC(F)(F)F)c1ccc(C(O)(C(F)(F)F)C(F)(F)F)cc1 [T0901317, N-(2,2,2-trifluoroethyl)-N-[4-(2,2,2-trifluoro-1-hydroxy-1-trifluoromethyl-ethyl)-phenyl]-benzene sulfonamide, reference compound]			weak RORα inverse agonists					RORγ mRNA expression [7]: did not affect; IL-17 mRNA expression in EL4/shRorac cells [3]: also suppressed IL-17 mRNA expression; cytotoxic effects based on β-galactosidase activity [4]: except for the highest dose (30 μM); RORα agonistic activity ([1]; CHO cell-based reporter gene assay): didn’t show any RORα/γ agonistic activity; RORα mRNA expression [8]: did not affect; pKi [9]: […]; IL-17A mRNA expression in EL4/shNC cells [5]: showed inhibitory effects on IL-17A mRNA expression; IL-17A mRNA expression, qualitative RT-PCR ([6]; PMA/ionomycin-stimulated EL4 cells, 0.1, 1, 10 μM, Fig. 4A): inhibited IL-17A mRNA expression in a dose-dependent manner; IL-17A mRNA expression, real-time PCR ([6]; PMA/ionomycin-stimulated EL4 cells, 0.1, 1, and 10 μM): significantly inhibited IL-17A mRNA expression; IL-17A gene expression in non-stimulated EL4 cells ([6]; no PMA/ionomycin stimulation, qualitative RT-PCR): neither T0901317 nor the vehicle induced the expression of IL-17A gene
CC(C)(C)C(=O)C(Oc1ccc(Cl)cc1)n1cncn1 (stereo not drawn) [triadimefon]	inactive	inactive						
C=CCOC(Cn1ccnc1)c1ccc(Cl)cc1Cl (stereo not drawn) [Imazalil]			did not show almost any inverse agonistic activity	> 30	29		inhibit IL-17 gene expression in a dose-dependent manner	IL-17 mRNA expression, real-time PCR [6, 11]: significantly suppressed IL-17 mRNAs
FC(F)C(F)(F)OCC(Cn1cncn1)c1ccc(Cl)cc1Cl (stereo not drawn) [Tetraconazole]			did not show almost any inverse agonistic activity	> 30	15		inhibit IL-17 gene expression in a dose-dependent manner	IL-17 mRNA expression, real-time PCR [6, 11]: significantly suppressed IL-17 mRNAs
CCCN(CCOc1c(Cl)cc(Cl)cc1Cl)C(=O)n1ccnc1 [prochloraz]	inactive	inactive						
CC(C)(C)C(O)C(Oc1ccc(-c2ccccc2)cc1)n1cncn1 (stereo not drawn) [bitertanol]	inactive	inactive						
